Assays:
[1] = tested on: Human immunodeficiency virus 1; experiment: Antiviral activity against on HIV1 3b infected C8166 cells assessed as syncytial cell formation after 3 days; assay type: functional, organism-based; settings: Human immunodeficiency virus 1, 3b, C8166, 72 h
Summary of the method: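 C8166 cells (8 × 10^5/mL) seeded with serial concentrations of compound, then infected with HIV-1 IIIB at 1300 TCID50/well; 3 days at 37 °C, 5% CO2. Syncytia (multinucleated giant cells) counted per well under inverted microscope; percent inhibition of syncytium formation versus untreated infected controls gives EC50.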

[2] = Cytotoxicity against C8166 cells by MTT method; assay type: cell-based; settings: human
Summary of the method: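 Uninfected C8166 cells (4 × 10^5/mL) exposed to graded compound concentrations for 72 h at 37 °C, 5% CO2. Supernatant removed, MTT (5 mg/mL stock in PBS) added for 4 h, formazan dissolved in 50% DMF–20% SDS, absorbance read at 595/630 nm. CC50 (50% loss of viable cells) taken from dose-response curve.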

[3] = Selectivity index, ratio of CC50 for C8166 cells to IC50 for HIV1 infected C8166 cells; assay type: functional
Summary of the method: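 Therapeutic index computed as CC50 (MTT viability of uninfected C8166, 72 h) divided by EC50 (inhibition of HIV-1 IIIB syncytium formation in C8166, 3 days), both run in parallel.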

In the case of `COc1cc([C@@H](c2cc(OC)c3c(c2)OCO3)[C@@H]2COC(=O)[C@H]2C)cc(OC)c1OC` [PEPEROMIN B], the EC50 [1] is reported as 5.4 µM, the CC50 [2] is reported as 49.1 µM and the “Ratio CC50/EC50” value [3] is reported as 9.1.

In the case of `COc1cc(C(c2cc(OC)c3c(c2)OCO3)[C@@H]2COC(=O)[C@H]2C)cc2c1OCO2` [PEPEROMIN A], the EC50 [1] is reported as 5.3 µM, the CC50 [2] is reported as 43.2 µM and the “Ratio CC50/EC50” value [3] is reported as 8.2.

In the case of `COc1cc(C(c2cc(OC)c(OC)c(OC)c2)C2COC(=O)C2C)cc(O)c1OC` (stereo not drawn), the EC50 [1] is reported as 27.3 µM, the CC50 [2] is reported as 140 µM and the “Ratio CC50/EC50” value [3] is reported as 5.1.

For `COc1cc(C(c2cc(OC)c(OC)c(OC)c2)[C@@H]2COC(=O)[C@H]2C)cc(OC)c1OC` [PEPEROMIN C], the EC50 [1] was 42.6 µM, the CC50 [2] was 192 µM and the “Ratio CC50/EC50” value [3] was 4.5.

In the case of `COc1cc([C@H]2O[C@H](c3cc(OC)c4c(c3)OCO4)[C@@H](COC(C)=O)[C@@H]2CO)cc(OC)c1O`, the EC50 [1] is reported as 49.8 µM, the CC50 [2] is reported as 229 µM and the “Ratio CC50/EC50” value [3] is reported as 4.6.

For `Cc1cn([C@H]2C[C@H](N=[N+]=[N-])[C@@H](CO)O2)c(=O)[nH]c1=O` [ZIDOVUDINE], the EC50 [1] was 0.017 µM, the CC50 [2] was 4550 µM and the Ratio CC50/EC50 [3] was > 100000.

Reference: ChEMBL document CHEMBL1142103, “Bioactive lignans from Peperomia heyneana” (J Nat Prod, 2007)
